# This excerpt belongs to a sample that is enriched for hits.
# RORa inhibitor = inhibitors of orphan receptor RORA, primary screen, cell-based, luminescence. Nuclear receptor ROR-alpha (Homo sapiens), P35398. CHO-K1 Gal4-RORA LBD luciferase reporter. inhibition, % at 10 µM. 65,000 tested, 0.43% active. AID 561, 2006;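 active = inhibition above the mean of all tested compounds plus 3 SD, cut at about 52% in these data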;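 note: 0% = RORA-transfected cells with DMSO and 100% = mock-transfected cells lacking RORA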
# Target sequence (P35398 whole entry, looked up, the tested form may be a part): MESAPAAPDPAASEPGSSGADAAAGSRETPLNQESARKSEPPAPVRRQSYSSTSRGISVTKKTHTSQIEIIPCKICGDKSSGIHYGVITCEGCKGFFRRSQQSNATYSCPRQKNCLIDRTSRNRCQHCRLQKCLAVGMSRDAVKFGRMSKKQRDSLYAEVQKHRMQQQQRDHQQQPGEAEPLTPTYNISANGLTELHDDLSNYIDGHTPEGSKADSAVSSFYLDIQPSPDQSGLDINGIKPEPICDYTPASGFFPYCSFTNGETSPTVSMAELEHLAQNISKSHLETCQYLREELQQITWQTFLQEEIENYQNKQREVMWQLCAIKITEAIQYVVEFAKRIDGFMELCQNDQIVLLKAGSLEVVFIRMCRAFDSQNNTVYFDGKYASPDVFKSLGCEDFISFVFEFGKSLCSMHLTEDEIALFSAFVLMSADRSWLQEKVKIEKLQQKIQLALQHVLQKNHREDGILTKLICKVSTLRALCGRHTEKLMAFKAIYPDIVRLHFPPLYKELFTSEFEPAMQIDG
#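 Test system: CHO-K1 cells with Gal4-hRORA LBD fusion and pG5-luc reporter / Compound: single concentration per compound, 10 µM final / Schedule: 20 h compound treatment, 37 °C / Signal: luminescence from basal luciferase reporter expression / Read-out: % inhibition / Control set: mock-transfected cells as 100%, +RORA DMSO cells as 0% / Replicates: tested once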
# Starred values were filed as active, the others as inactive.
SMILES,RORa inhibitor
CCOC(=O)Cn1nnnc1CN(Cc1ccccc1)Cc1cc2cc(CC)ccc2[nH]c1=O,-58
CCCn1c(-c2ccc(OC)cc2)nc2nc3ccccc3nc21,-4
CCOc1ccc(C(=O)N2CCCC2C(=O)O)cc1 (centres undefined),7
CC(C)(C)c1ccc(S(=O)(=O)N2CCCC2C(=O)NC2=NCCS2)cc1 (centres undefined),15
O=C(Cn1ccc2ccccc2c1=O)N1CCN(Cc2ccc3c(c2)OCO3)CC1,-8
Cc1ccc(C(=O)CN2CCC(NC(=O)C3CCCCC3)CC2)cc1,9
CCOc1ccc(-c2noc(CCC(=O)O)n2)cc1,54*
O=C(c1ccccc1)c1ccc(N2CCOCC2)c(F)c1,-74
O=C(CSc1nc2sc3c(c2c(=O)[nH]1)CCCC3)NCCO,10
Cc1cc(C)n(Cc2ccc(C(=O)NCCC3=CCCCC3)o2)n1,8
CCOC(=O)c1cnn2c(C)cc(-c3ccccc3)nc12,-43
c1ccc(Nc2cc(Nc3ccccc3)[nH]n2)cc1,-9
Cc1ccccc1NC(=O)N1CCCC(c2nc(-c3ccc(F)cc3)no2)C1 (centres undefined),7
COc1cc(OC)cc(-c2nnc(SCC(=O)N(Cc3ccccc3)C(C)(C)C)o2)c1,13
O=S(=O)(c1ccccc1)N1CCN(c2cc(-c3ccccc3)nc3ncnn23)CC1,70*
c1ccc(CCc2nc(-c3ccccn3)no2)cc1,-54
COc1ccc(-c2nsc3c(N4CCN(S(=O)(=O)c5ccccc5)CC4)ncnc23)cc1,14
Brc1cccc(-c2nnc(-c3ccccc3)o2)c1,-39
Cc1nc2nc(COc3ccccc3)[nH]n2c(=O)c1Cl,26
CCOC(=O)c1cccc(NC(=O)C(NS(=O)(=O)c2ccc3c(c2)CCN3C(C)=O)C(C)C)c1 (centres undefined),21
CCOC(=O)CS(=O)(=O)c1nc(-c2ccccc2)cc(C(F)(F)F)n1,60*
CCCS(=O)(=O)c1nnnn1-c1cccc(OC)c1,82*
CCNc1nc(N)nc(Oc2ccc(C(=O)OC)cc2)n1,-56
CC(C)Oc1ccccc1-c1nc(SCC(=O)O)n[nH]1,4
CCn1c(NCc2ccccn2)nc2c1c(=O)n(C)c(=O)n2C,-2
SMILES,RORa inhibitor
COc1ccc(-c2cc(=O)c3ccccc3s2)cc1,-23
O=C(NC1CCCc2ccccc21)C1CCN(c2c(N3CCCC3)c(=O)c2=O)CC1 (centres undefined),-6
CCN(CC)CCCN1C(=O)C(O)=C(C(=O)c2sc(C)nc2C)C1c1ccco1 (centres undefined),0
CS(=O)(=O)N(CC(=O)O)c1cc(Cl)cc(Cl)c1,10
CCN1C(=O)NC(c2cccnc2)C(C(=O)OC)=C1C (centres undefined),15
O=S(=O)(NCC(c1cccnc1)N1CCN(Cc2ccccc2)CC1)c1ccccc1 (centres undefined),-4
Cc1ccccc1Cc1c(C)nc2ncnn2c1C,5
COC(=O)c1cc(COc2ccc3oc(C)c(C(=O)OC)c3c2)c(C)o1,6
COc1ccc2nc(N3CCCCC3)c(C#N)cc2c1,-31
Cc1ccc(-c2csc(N3CCC(NS(=O)(=O)c4ccc5c(c4)OCCO5)CC3)n2)cc1,70*
Nc1nc(-c2ccc3c(c2)OCCO3)cs1,-50
NC(=O)C1CCN(C(=O)c2cc(S(=O)(=O)N3CCOCC3)c(Cl)cc2Cl)CC1,7
COc1ccc(N2CCN(Cc3nc4c(c(=O)[nH]c(=O)n4C)n3Cc3cccc(Cl)c3)CC2)cc1,-11
O=C(Nc1ccccc1C(=O)N1CCOCC1)c1ccncc1,-16
CCCCn1c(SCC(=O)Nc2cc(NC(=O)c3ccco3)ccc2C)nc2ccccc2c1=O,12
COc1ccc(-c2nc(CSCC(=O)N3CCc4ccccc43)c(C)o2)cc1OC,7
Cc1cc(C)n(-c2nc(C)nc(N)n2)n1,-24
CCN(Cc1ccccc1)S(=O)(=O)c1ccc(C(=O)Nc2nnc(-c3ccccc3OC)o2)cc1,49
Cc1cccc(-n2ncc3c(NCc4ccccc4)ncnc32)c1,-78
CCCCc1ccc(NC(=O)C2CCCO2)cc1 (centres undefined),-76
Oc1ccc(-c2nnc(SCC3CCCCC3)o2)cc1,-59
COC(=O)c1c(NC(=O)CC2SCC(C(=O)OC)NC2=O)sc2c1CCCC2 (centres undefined),-52
CCOc1ccc(OCc2cccc(C(=O)N3CCOCC3)c2)cc1,77*
CCC(=O)Nc1cccc(-c2nnc(SCC(=O)c3ccccc3)n2C)c1,-61
COc1cccc(Cn2c(NCc3ccco3)nc3c2c(=O)n(C)c(=O)n3C)c1,62*
SMILES,RORa inhibitor
CCOC(=O)N1CCN(C(=O)CSc2nnc(CNC(=O)c3c(F)cccc3Cl)o2)CC1,-11
CCOc1cc(C(=O)CSc2nnc(CNc3ccc(Cl)cc3)o2)ccc1NC(=O)CC,54*
C=CS(=O)(=O)c1ccc(Oc2ccc(S(=O)(=O)C=C)cc2)cc1,94*
Cn1c(NCc2ccccc2)nc2c1c(=O)n(Cc1ccc(Br)cc1)c(=O)n2C,7
CS(=O)(=O)c1ccc2nc(NC(=O)c3ccco3)sc2c1,-66
Cc1cccc(-n2ncc3c(N(C)C4CCCCC4)ncnc32)c1,73*
C=CCn1c(C)cc(C(=O)COc2nncc3ccccc23)c1C,-80
Cc1ccc(-n2nnnc2SCC(=O)N2CCN(C(=O)c3ccco3)CC2)c(C)c1,1
Cc1c(C)[n+](=O)c(-c2ccco2)c(C)n1[O-],22
O=C(CSc1cn(Cc2ccccc2)c2ccccc12)Nc1nccs1,-76
c1ccc2c(c1)CCN(c1ncnc3c1[nH]c1ccccc13)C2,89*
O=C(COC(=O)c1cc(=O)[nH]c2ccccc12)NC(=O)NC1CCCCC1,18
CC1CCN(C(=O)CN2C(=O)C(C)(C)Oc3ccc(C(=O)NC4CCCC4)cc32)CC1,-10
c1ccc(N2CCN(c3nc4cc5c(cc4s3)OCCO5)CC2)cc1,-77
COc1ccc2cc(C3(C)NC(=O)N(CC(=O)NCc4ccco4)C3=O)ccc2c1 (centres undefined),-1
O=C(CC1Oc2ccccc2NC1=O)NCc1ccccc1 (centres undefined),4
Cc1cc(/C=c2/sc3nc4ccccc4n3c2=O)c(C)n1-c1ccccn1,87*
Cc1nn(-c2ccccc2)c(Cl)c1C(=O)N1CCN(c2ncnc3c2cnn3-c2ccccc2)CC1,37
O=C(CSc1ncnc2c1cnn2-c1ccccc1Cl)N1CCN(C(=O)c2ccco2)CC1,17
C=CCOC(=O)c1sc(NC(=O)c2ccco2)nc1C,-53
COc1ccc(-c2noc(CCCC(=O)O)n2)cc1,68*
O=S(=O)(NCc1ccncc1)c1ccc(Br)s1,65*
O=C1C(=O)N(CCCN2CCOCC2)C(c2ccccn2)/C1=C(\O)c1ccc2c(c1)OCCO2 (centres undefined),-9
CCN(CC)c1ccc(NC(=O)c2ccc(Br)o2)cc1,-102
COc1ccccc1C(=O)Nc1c2c(nn1-c1cccc(C)c1C)CS(=O)(=O)C2,20
SMILES,RORa inhibitor
N#Cc1c(NC(=O)CSc2nc(N)cc(=O)[nH]2)sc2c1CCCCCC2,52*
O=C(N1CCN(Cc2ccc3c(c2)OCO3)CC1)C12CC3CC(CC(C3)C1)C2,8
Cc1cc(/C=N/n2cnnc2)c(C)n1-c1ccc(OCc2ccccc2F)cc1,62*
O=C1C(=O)N(CCCn2ccnc2)C(c2cccnc2)/C1=C(/O)c1ccccc1 (centres undefined),-10
C=CCC1CCCCC12NC(=O)NC2=O (centres undefined),-3
COc1ccc(-n2ncc3c(N4CCCCC4)ncnc32)cc1,87*
Cn1c(-c2ccc(Br)o2)nc2ccccc21,-73

# Screening data as filed in PubChem.
